Compound activity: PubChem BioAssay, several laboratories
HSF1 inh = HSF1 inhibition | AID 2098 | NIH3T3-HGL HSE-luciferase, MG132-induced, luminescence 8 h; stronger effect = lower value | 300,000 tested, 0.77% active | activity change, negative = inhibition, % at 7.5 µM (by protocol);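 active means more than half of replicate wells show activity change below -50%, luminescence cut by over half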;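 further: luciferase reports HSF-1 transcriptional activity via heat shock element; 0% = median of DMSO wells and -100% = zero luminescence signal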
AHR act = human AHR activation; P35869; AID 2796; activation, % at 5 µM; 320,000 tested, 2.5% active; AHR-responsive luciferase reporter cells, luminescence; in the data active means activation above about 47%;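 further: 0% = vehicle wells and 100% = reference agonist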
Target sequence (P35869 whole entry, looked up): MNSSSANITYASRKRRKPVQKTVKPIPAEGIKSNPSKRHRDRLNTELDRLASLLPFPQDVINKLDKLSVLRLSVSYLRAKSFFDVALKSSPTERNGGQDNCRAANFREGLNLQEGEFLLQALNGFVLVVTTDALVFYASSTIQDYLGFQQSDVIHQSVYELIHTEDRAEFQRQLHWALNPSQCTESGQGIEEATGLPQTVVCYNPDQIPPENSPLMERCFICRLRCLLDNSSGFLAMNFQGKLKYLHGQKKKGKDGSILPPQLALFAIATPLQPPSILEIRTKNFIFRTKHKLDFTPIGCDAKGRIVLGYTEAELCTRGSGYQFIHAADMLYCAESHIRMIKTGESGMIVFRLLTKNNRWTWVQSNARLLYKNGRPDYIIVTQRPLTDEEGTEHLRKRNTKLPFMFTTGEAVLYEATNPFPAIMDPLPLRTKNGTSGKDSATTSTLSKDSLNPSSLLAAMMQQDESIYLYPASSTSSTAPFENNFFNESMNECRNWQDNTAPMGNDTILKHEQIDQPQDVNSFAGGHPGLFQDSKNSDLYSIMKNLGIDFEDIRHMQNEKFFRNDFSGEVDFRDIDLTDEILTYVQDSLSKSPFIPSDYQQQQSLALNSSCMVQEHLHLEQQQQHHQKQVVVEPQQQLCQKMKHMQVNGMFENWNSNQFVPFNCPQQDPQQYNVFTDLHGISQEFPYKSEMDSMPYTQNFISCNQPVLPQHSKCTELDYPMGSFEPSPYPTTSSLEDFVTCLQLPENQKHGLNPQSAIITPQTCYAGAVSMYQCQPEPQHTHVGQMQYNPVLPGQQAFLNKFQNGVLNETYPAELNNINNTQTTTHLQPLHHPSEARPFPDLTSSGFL
PolyA inh = blocks polyadenylation in yeast reporter cells | 300,000 tested, 0.02% active | AID 1875 | S. cerevisiae SKY197-pL101 polyadenylation reporter, beta-gal luminescence; efflux-impaired pdr1/pdr3 knockout yeast; score 100 = 6 SD above DMSO | activity score, % at 12 µM;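 active means lowest replicate activity score at least 50, where 100 means six control SD above control mean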;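 further: yeast exposed to compound for 9 h at 30 °C; higher score means more reporter readthrough which indicates perturbed polyadenylation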
PERK inh = human PERK inhibition, primary cell-based screen. 220,000 tested, 0.17% active. Q9NZJ5. inhibition, % at 5.6 µM. CHO PERK-DD fusion, SEAP luminescence translation reporter;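 active means inhibition above the mean inhibition of all tested compounds plus 3 SD, set separately per screening campaign, cut at about 2.9% in these data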;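 further: PERK kinase domain activated by AP20187 dimerizer at 100 nM; 0% = DMSO with dimerizer and 100% = rapamycin at 8.4 µM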
STAT3 act-1 = increases IL-6 driven STAT3 reporter signal; U3A cells, IL-6 STAT3-luciferase reporter, luminescence; 100% = signal with IL-6 EC80 alone; activation (% of control), % at 5.6 µM; 190,000 tested, 0.91% active;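 active means activation above the screen-wide mean of compound activation plus 3 SD, cut at about 130% in these data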;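 further: 0% = background luminescence of wells with medium and substrate only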
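Assay system – human STAT1-deficient U3A cells with stable STAT3-luciferase reporter · Also added – IL-6 (33 ng/mL) · Schedule – compound 1 h, then IL-6 6 h at 37 °C · Technique – reporter luminescence signal · Evaluation – % activation versus median of IL-6-stimulated wells · Benchmarks – IL-6-only wells as 100% reference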
Hsp70 activator = Hsp70 transcriptional activation, primary screen; 200,000 tested, 0.04% active; HeLa Hsp70 promoter luciferase reporter, luminescence; scaled: vehicle 0, proteasome-inhibitor control 100%; activation, % at 10 µM;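 active means activation above the mean across all tested compounds plus 3 SD, cutoff set per campaign, cut at about 5.5% in these data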;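 further: 100% = MG132 at 30 µM as the positive control and 0% = DMSO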
STAT3 act-2 = confirmation of STAT3 signaling activators; shares compounds with STAT3 act-1; U3A STAT3-luciferase reporter, IL-6 potentiation, luminescence; U3A cells lack STAT1; 100 means same as IL-6 alone; potentiation (% of control), % at 5.7 µM; 1,200 tested, 64% active;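 active means percent activation of the STAT3 luciferase reporter above a set limit taken from the earlier primary screen, cut at about 130% in these data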;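 further: 0% = background signal of medium plus substrate and 100% = median of IL-6 with DMSO wells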
NFkB act 2 = activates NF-kappaB, counter-screen to STAT3 activators; shares compounds with STAT3 act-1; human cells, NF-kappaB reporter activation; activation (% of control), % at 5.7 µM; 1,200 tested, 11% active; AID 1309; in the data active means activation above about 120%;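 further: reporter induced by TNF-alpha stimulation; 100% = median of stimulated DMSO wells and 0% = no signal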
STAT1 act STAT3c = STAT1 activation in STAT3 activator counter-screen. shares compounds with STAT3 act-1. NIH 3T3 STAT1-luciferase reporter, IFN-gamma, luminescence. activation (% of control), % at 5.7 µM. 1,200 tested, 13% active. AID 1318;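 active means activation above the solvent-only control well mean plus 3 SD, set per screening run, cut at about 120% in these data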;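 further: 100% = IFN-gamma with DMSO median signal so 100% means no change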
Active calls of the source: *; ? = inconclusive; nt = no result shown. This is a sample that favours compounds with a hit; in the whole collection about 3.6% have one here.

SMILES	HSF1 inh	AHR act	PolyA inh	PERK inh	STAT3 act-1	Hsp70 activator	STAT3 act-2	NFkB act 2	STAT1 act STAT3c
COc1ccc(CCN2CC(C(=O)NCCc3cn[nH]c3)CCC2=O)cc1 (stereo unspecified)	-4.3	2.9	16.2	nt	nt	nt	nt	nt	nt
CCOC(=O)c1c(-c2ccc(C)o2)csc1NC(=O)COC(=O)c1cccs1	8.4	2.2	-3.9	0.1	101.7	-0.1	nt	nt	nt
Cc1ccc(/C=C/C(=O)OCC(=O)NC(=O)NCc2ccco2)cc1	nt	0.7	nt	nt	nt	nt	nt	nt	nt
COc1ccc(C(C[N+](=O)[O-])c2c(C)[nH]c3ccccc23)cc1OC (stereo unspecified)	-3.5	60.0*	-2.4	0.1	138.5*	-0.4	111.1	102.4	95.4
Fc1ccccc1C1c2[nH]c3ccccc3c2CCN1CCCn1cccn1 (stereo unspecified)	-5.6	22.9	5.9	0.4	144.0*	-0.3	132.6	101.7	93.0
Cc1ccc2oc(-c3cccc(NC(=S)NC(=O)/C=C/c4ccco4)c3)nc2c1	-48.5	67.4*	-1.9	0.2	138.5*	-0.1	129.9	109.3	122.6*
Cc1ccc(-n2c(SCC(=O)Nc3ccc4cn[nH]c4c3)nnc2-c2ccco2)cc1	10.3	9.1	-2.5	-1.1	149.2*	-0.5	142.8*	105.0	95.6
CC(=O)c1ccc(S(=O)(=O)N2CCN(C(C)C(=O)N(C)Cc3ccccc3)CC2)cc1 (stereo unspecified)	nt	-0.4	nt	nt	nt	nt	nt	nt	nt
O=C(Cc1cccs1)Nc1ccccn1	1.3	17.4	8.2	0.6	157.0*	-0.2	137.0*	101.9	95.3
CCCCn1c(N)c(N(C)C(=O)c2ccc(Br)o2)c(=O)[nH]c1=O	nt	1.0	nt	nt	nt	nt	nt	nt	nt
COc1ccc(C2NC(=S)N3C(c4ccc(OC)cc4)NC(=S)N23)cc1 (stereo unspecified)	-5.2	-2.3	0.9	0.5	92.6	0.1	nt	nt	nt
O=c1[nH]cccc1-c1nc2ccccc2[nH]1	2.2	21.6	-2.9	nt	nt	nt	nt	nt	nt
CC(C)CC(C(=O)Nc1ccccc1)N1C(=O)C2C3C=CC(C3)C2C1=O (stereo unspecified)	-3.4	-0.2	-3.2	0.8	102.3	-0.2	nt	nt	nt
CC(C)c1nc2oc3ccccc3c(=O)c2c(=O)n1-c1ccccc1	9.8	103.3*	6.5	0.4	158.7*	0.5	131.8	103.5	113.1
COc1ccccc1/C=C(/CC(=O)NCc1ccc(F)cc1)c1nc2ccccc2s1	3.5	37.2	1.2	-0.1	135.9*	-0.3	131.2	103.4	94.8
CC(OC(=O)c1cc(S(=O)(=O)N2CCOCC2)ccc1F)C(=O)NC1CCCCC1C (stereo unspecified)	-4.1	19.6	-3.1	nt	nt	nt	nt	nt	nt
O=C(COC(=O)/C=C/c1ccccc1[N+](=O)[O-])NC1CCS(=O)(=O)C1 (stereo unspecified)	-5.0	18.6	14.8	0.6	139.6*	-0.3	186.6*	116.9	126.1*
CN(Cc1cn(C)nc1-c1ccccc1F)Cc1nccn1C	-4.9	0.4	5.3	0.1	102.0	-0.1	nt	nt	nt
COCCn1c(SCc2nc3ccccc3s2)nc2ccccc21	41.3	30.5	-13.6	-0.8	147.2*	0.3	145.9*	122.5*	140.1*
CSc1ccc(/C=N\NC(=O)CNc2ccc(C)cc2)cc1	-8.1	20.6	-5.1	0.7	109.9	-0.3	nt	nt	nt
C=CCn1c(O)c(C2=c3ccccc3=NC2=O)c2ccccc21	188.2	30.9	-23.0	nt	nt	nt	nt	nt	nt
CC(Oc1ccccc1)C(=O)Nc1ccccc1O (stereo unspecified)	2.3	49.5*	-8.2	0.7	137.1*	-0.4	121.6	104.2	99.5
N#CC1=C(N)n2c(s/c(=C\c3ccco3)c2=O)=C(C#N)C1c1ccco1 (stereo unspecified)	5.5	14.1	-0.5	0.3	171.1*	-0.5	170.0*	103.4	97.1
Oc1oc(-c2ccccc2)nc1C=Nc1cccc2ccccc12	10.6	46.0	-24.5	0.8	144.2*	-0.1	128.9	106.1	97.2
CCSc1nc2c(c(=O)[nH]1)C(c1cccnc1)C(C(=O)OC)=C(C)N2 (stereo unspecified)	nt	4.2	9.5	1.6	97.7	-0.1	nt	nt	nt
SMILES	HSF1 inh	AHR act	PolyA inh	PERK inh	STAT3 act-1	Hsp70 activator	STAT3 act-2	NFkB act 2	STAT1 act STAT3c
O=C(CCC(=O)N(CC(=O)NC1CCCCC1)Cc1cccs1)Nc1nccs1	-4.7	-1.5	-17.6	1.4	nt	nt	nt	nt	nt
CC(C)Cc1nnc(NC(=O)CCC(=O)N2CCN(c3ccc(F)cc3)CC2)s1	-7.1	-0.3	0.7	nt	nt	nt	nt	nt	nt
O=C(NCCc1ccccc1Cl)c1ccc2nc3ccccc3c(=O)n2c1	0.5	0.7	31.2	nt	nt	nt	nt	nt	nt
Cc1ccc(-c2cc(-c3ccccc3[N+](=O)[O-])[nH]n2)c(O)c1	13.6	59.6*	-4.3	0.5	141.7*	0.3	135.7*	131.1*	94.5
CCC(=O)N=c1sc2cc(F)cc(F)c2n1C	5.5	12.1	-5.9	-0.5	140.1*	-0.1	125.3	108.3	139.2*
O=C(CNc1ccc2ccccc2c1)N/N=C/c1cc2ccccc2nc1Cl	8.0	40.8	-11.5	0.1	144.5*	-0.3	137.6*	97.7	95.0
Cc1ccccc1-c1cc(C(=O)O)n(CC2CC(c3cccnc3)=NO2)n1 (stereo unspecified)	nt	-0.8	nt	nt	nt	nt	nt	nt	nt
CN1CCN(c2ncnc3c2cnn3-c2ccc(Cl)cc2)CC1	?	-6.5	2.1	-0.6	60.3	-0.3	nt	nt	nt
CCOC(=O)N1CCN(C(=O)c2ccc3nc4ccsc4c(=O)n3c2)CC1	-4.8	15.7	-10.7	-0.2	136.7*	-0.2	134.4*	100.4	100.2
O=C(O)C(Cc1c[nH]c2ccccc12)N1Cc2ccccc2C1=O (stereo unspecified)	-3.7	12.8	0.8	0.7	143.5*	0.6	137.0*	113.7	113.7
Cc1cc(C)n2nc(Nc3ccccc3)cc2n1	5.2	35.6	-10.4	1.0	157.3*	-0.5	167.8*	112.5	105.4
COc1cc(NC(=O)c2ccccc2)c(OC)cc1Cl	2.9	68.9*	2.5	0.3	150.3*	-0.2	142.8*	105.8	105.0
CCN(CC)C(=O)Cn1cc(C(=O)C(=O)N2CCN(c3ccccc3)CC2)c2ccccc21	0.6	2.2	1.4	nt	nt	nt	nt	nt	nt
COc1cc(SC#N)ccc1N=Cc1c(C)[nH]n(-c2ccc(Cl)cc2)c1=O	0.9	16.2	16.7	0.7	143.9*	0.1	125.4	105.0	101.8
